Assay results reported in ChEMBL document CHEMBL3233006 (J Med Chem, 2014).
The source made the active and inactive calls. The rule behind the calls is not given here.

What was measured:
[1] = molecular target: Serine/threonine-protein kinase B-raf (Homo sapiens, UniProt P15056, V600E); test: Inhibition of BRAF V600E mutant (unknown origin) after 1 to 1.5 hrs by FRET-based Z'-Lyte assay
How it was run: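 Z′-Lyte FRET cascade assay in 10 μL. Incubated 1 h at room temperature, then development reagent 1 h, then stop reagent. Controls: phospho-peptide, no ATP, and 4% DMSO solution. Means of 2 independent experiments.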

[2] = molecular target: T1, Epidermal growth factor receptor (Homo sapiens, UniProt P00533); test: Inhibition of EGFR (unknown origin) after 1 to 1.5 hrs by FRET-based Z'-Lyte assay
SK-MEL-28 = test: cells; format: functional, cell-based; conditions: Homo sapiens, SK-MEL-28, 68 h
cells = format: functional; conditions: Homo sapiens, 68 h
Homo sapiens [3] = organism: Homo sapiens; test: Inhibition of MAPK-mediated ERK phosphorylation at Thr202/Tyr204 in human SK-MEL-28-PR30 cells at 1 uM after 48 hrs by Western blotting analysis; format: cell-based
How it was run: (§1)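 Time-course western blot with treatment at 1.0 μM. SK-MEL-28-PR30 or WiDr cells exposed for 2, 24 and 48 h. RIPA lysates quantified by BCA, equal protein blotted on PVDF, and probed for phospho-ERK (T202/Y204), total ERK and GAPDH.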

Homo sapiens [4] = organism: Homo sapiens; test: Inhibition of MAPK-mediated ERK phosphorylation at Thr202/Tyr204 in human SK-MEL-28-PR30 cells at 1 uM after 24 hrs by Western blotting analysis; format: cell-based; how it was run: as §1
HT-29 [5] = test: Inhibition of MAPK-mediated ERK phosphorylation at Thr202/Tyr204 in human HT-29 cells after 2 hrs by Western blotting analysis; format: cell-based
How it was run: (§2)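 1 × 10⁶ cells seeded overnight in 6-cm dishes, then treated 2 h with 3, 1 or 0.3 μM in fresh medium; 1‰ DMSO as control. RIPA lysates, protein quantified by BCA, equal loads run on PVDF blots. Blocked 1 h at room temperature, then probed for EGFR, phospho-EGFR (Tyr1068), ERK, phospho-ERK (T202/Y204) and GAPDH.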

HT-29 [6] = test: Antiproliferative activity against human HT-29 cells harboring BRAF V600E mutant and EGFR after 68 hrs […]; format: functional, cell-based; conditions: HT-29, 68 h
WiDr [7] = test: Antiproliferative activity against human WiDr cells harboring BRAF V600E mutant and EGFR after 68 hrs […]; format: functional, cell-based
[8] = molecular target: T1, Epidermal growth factor receptor; test: Inhibition of EGFR phosphorylation at Tyr1068 in human WiDr cells after 2 hrs by Western blotting analysis; format: cell-based; how it was run: as §2
Homo sapiens [9] = organism: Homo sapiens; test: Inhibition of MAPK-mediated ERK phosphorylation at Thr202/Tyr204 in human SK-MEL-28-PR30 cells after 2 hrs by Western blotting analysis; format: cell-based; how it was run: as §2
HCT-116 = test: Antiproliferative activity against human HCT116 cells harboring wild-type BRAF and EGFR after 68 hrs […]; format: functional, cell-based; conditions: HCT-116, 68 h
Homo sapiens [10] = organism: Homo sapiens; test: Effect on total ERK protein level in human SK-MEL-28-PR30 cells after 2 hrs by Western blotting analysis; format: functional, cell-based; how it was run: as §2
LoVo = test: Antiproliferative activity against human LoVo cells harboring wild-type BRAF after 68 hrs by […]; format: functional, cell-based
[11] = molecular target: T1, Epidermal growth factor receptor; test: Inhibition of EGFR phosphorylation at Tyr1068 in human HT-29 cells after 2 hrs by Western blotting analysis; format: cell-based; how it was run: as §2
WiDr [12] = test: Inhibition of MAPK-mediated ERK phosphorylation at Thr202/Tyr204 in human WiDr cells at 1 uM after 2 to 48 hrs by Western blotting analysis; format: cell-based; how it was run: as §1
A-375 = test: Inhibition of MAPK-mediated ERK phosphorylation at Thr202/Tyr204 in human A375 cells after 2 hrs by Western blotting analysis; format: cell-based; how it was run: as §2
COLO 205 = test: Antiproliferative activity against human COLO205 cells harboring BRAF V600E mutant and EGFR after 68 hrs by MTS assay; format: functional, cell-based; conditions: COLO 205, 68 h
[13] = molecular target: Platelet-derived growth factor receptor beta (Homo sapiens) (UniProt P09619); test: Inhibition of PDGFRbeta (unknown origin) at 1 uM by KINOMEscan assay
How it was run: (§3)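 KINOMEscan binding screen across a panel of 456 kinases (including 395 distinct wild-type kinases), with test compound at 1.0 μM.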

[14] = molecular target: Receptor tyrosine-protein kinase erbB-4 (Homo sapiens) (UniProt Q15303); test: Inhibition of ERBB4 (unknown origin) at 1 uM by KINOMEscan assay; how it was run: as §3
Homo sapiens [15] = organism: Homo sapiens; test: Effect on total EGFR protein level in human SK-MEL-28-PR30 cells after 2 hrs by Western blotting analysis; format: functional, cell-based; how it was run: as §2
[16] = molecular target: T1, Epidermal growth factor receptor; test: Inhibition of EGFR phosphorylation at Tyr1068 in human A375 cells after 2 hrs by Western blotting analysis; format: cell-based; conditions: A-375; how it was run: as §2
WiDr [17] = test: Inhibition of MAPK-mediated ERK phosphorylation at Thr202/Tyr204 in human WiDr cells after 2 hrs by Western blotting analysis; format: cell-based; how it was run: as §2
[18] = molecular target: Receptor tyrosine-protein kinase erbB-2 (Homo sapiens) (UniProt P04626); test: Inhibition of ERBB2 (unknown origin) at 1 uM by KINOMEscan assay; how it was run: as §3
[19] = molecular target: T1, Epidermal growth factor receptor; test: Inhibition of EGFR phosphorylation at Tyr1068 in human SK-MEL-28-PR30 cells after 2 hrs by Western blotting analysis; format: cell-based; how it was run: as §2

T1 sequence (P00533 whole entry): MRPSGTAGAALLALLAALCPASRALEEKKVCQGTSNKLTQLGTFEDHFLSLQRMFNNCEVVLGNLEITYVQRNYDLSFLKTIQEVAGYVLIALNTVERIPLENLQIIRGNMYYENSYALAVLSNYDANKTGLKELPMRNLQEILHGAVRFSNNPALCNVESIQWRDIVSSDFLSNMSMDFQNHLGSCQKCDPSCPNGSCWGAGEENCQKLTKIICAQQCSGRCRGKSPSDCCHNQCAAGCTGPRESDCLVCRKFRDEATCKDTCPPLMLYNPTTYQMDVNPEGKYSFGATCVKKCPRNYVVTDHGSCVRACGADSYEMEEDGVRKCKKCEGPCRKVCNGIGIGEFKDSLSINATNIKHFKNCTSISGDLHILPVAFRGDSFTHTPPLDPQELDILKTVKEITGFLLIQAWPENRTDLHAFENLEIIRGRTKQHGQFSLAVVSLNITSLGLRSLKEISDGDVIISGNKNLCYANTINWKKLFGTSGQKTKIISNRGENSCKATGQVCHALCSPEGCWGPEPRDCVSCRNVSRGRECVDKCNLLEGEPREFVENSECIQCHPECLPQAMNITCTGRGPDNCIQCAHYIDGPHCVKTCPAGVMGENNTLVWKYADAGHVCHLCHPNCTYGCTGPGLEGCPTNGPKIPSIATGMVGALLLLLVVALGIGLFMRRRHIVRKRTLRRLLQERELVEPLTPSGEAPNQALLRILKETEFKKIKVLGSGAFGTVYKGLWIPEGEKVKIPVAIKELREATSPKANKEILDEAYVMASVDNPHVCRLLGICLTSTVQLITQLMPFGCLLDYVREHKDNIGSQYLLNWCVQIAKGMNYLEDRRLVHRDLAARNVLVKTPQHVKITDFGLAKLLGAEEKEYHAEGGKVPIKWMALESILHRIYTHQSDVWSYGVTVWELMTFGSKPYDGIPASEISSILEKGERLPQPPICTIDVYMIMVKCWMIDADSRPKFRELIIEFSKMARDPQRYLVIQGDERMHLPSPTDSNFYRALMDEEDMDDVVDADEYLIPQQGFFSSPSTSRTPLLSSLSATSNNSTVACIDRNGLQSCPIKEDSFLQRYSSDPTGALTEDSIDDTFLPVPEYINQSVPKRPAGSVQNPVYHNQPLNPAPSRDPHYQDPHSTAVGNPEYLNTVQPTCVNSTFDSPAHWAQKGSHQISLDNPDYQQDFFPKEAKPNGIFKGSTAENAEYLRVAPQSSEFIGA
Serine/threonine-protein kinase B-raf, sequence (P15056 2-766 V600E limits assumed): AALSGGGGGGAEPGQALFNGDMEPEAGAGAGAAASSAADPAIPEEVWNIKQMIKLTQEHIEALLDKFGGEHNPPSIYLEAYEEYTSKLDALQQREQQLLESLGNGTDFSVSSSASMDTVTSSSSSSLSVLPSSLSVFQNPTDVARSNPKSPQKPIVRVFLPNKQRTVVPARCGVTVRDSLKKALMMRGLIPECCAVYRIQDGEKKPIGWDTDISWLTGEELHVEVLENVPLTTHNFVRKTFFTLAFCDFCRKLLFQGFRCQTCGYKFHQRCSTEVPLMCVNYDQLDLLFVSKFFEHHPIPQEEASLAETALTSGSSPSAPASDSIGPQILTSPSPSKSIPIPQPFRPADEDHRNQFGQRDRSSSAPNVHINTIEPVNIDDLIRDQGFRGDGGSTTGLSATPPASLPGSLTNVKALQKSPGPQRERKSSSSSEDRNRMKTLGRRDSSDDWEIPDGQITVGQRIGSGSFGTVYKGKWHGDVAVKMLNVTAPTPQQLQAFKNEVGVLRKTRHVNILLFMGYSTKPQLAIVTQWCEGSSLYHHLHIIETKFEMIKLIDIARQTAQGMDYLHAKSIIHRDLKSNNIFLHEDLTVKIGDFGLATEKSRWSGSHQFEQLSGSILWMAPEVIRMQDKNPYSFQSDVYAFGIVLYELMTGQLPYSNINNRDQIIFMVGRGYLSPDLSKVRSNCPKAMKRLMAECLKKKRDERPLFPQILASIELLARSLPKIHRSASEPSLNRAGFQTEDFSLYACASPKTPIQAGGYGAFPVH
Platelet-derived growth factor receptor beta (Homo sapiens), sequence (P09619 whole entry): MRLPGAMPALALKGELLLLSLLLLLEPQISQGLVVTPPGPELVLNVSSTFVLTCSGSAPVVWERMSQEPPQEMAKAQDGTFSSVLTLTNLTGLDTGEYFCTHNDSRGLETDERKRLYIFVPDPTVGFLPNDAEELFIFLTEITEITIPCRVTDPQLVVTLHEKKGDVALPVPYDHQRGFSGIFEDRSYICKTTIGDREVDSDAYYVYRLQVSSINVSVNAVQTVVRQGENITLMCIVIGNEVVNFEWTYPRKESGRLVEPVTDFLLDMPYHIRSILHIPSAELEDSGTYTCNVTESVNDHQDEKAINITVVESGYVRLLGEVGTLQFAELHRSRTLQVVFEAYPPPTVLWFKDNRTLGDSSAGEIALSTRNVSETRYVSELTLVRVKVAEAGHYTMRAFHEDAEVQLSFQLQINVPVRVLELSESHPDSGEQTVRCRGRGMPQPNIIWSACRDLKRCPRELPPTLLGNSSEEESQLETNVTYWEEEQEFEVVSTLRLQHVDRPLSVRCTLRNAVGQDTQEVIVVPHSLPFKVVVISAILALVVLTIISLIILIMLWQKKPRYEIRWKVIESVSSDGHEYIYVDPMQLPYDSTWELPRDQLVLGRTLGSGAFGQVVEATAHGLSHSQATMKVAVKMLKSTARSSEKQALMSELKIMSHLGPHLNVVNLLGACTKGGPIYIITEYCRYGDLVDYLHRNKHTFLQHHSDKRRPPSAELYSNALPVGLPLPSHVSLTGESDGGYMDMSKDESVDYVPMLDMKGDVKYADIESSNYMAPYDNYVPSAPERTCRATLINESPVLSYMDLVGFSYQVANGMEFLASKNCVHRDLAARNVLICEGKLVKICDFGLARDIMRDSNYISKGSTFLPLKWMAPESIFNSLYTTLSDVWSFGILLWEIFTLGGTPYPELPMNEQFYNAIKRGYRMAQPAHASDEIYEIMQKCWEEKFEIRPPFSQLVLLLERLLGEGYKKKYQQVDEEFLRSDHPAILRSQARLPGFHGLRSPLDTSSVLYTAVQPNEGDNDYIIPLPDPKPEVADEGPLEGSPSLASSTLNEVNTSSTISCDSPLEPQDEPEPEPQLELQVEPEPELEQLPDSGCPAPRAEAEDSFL
Receptor tyrosine-protein kinase erbB-2 (Homo sapiens), sequence (P04626 whole entry): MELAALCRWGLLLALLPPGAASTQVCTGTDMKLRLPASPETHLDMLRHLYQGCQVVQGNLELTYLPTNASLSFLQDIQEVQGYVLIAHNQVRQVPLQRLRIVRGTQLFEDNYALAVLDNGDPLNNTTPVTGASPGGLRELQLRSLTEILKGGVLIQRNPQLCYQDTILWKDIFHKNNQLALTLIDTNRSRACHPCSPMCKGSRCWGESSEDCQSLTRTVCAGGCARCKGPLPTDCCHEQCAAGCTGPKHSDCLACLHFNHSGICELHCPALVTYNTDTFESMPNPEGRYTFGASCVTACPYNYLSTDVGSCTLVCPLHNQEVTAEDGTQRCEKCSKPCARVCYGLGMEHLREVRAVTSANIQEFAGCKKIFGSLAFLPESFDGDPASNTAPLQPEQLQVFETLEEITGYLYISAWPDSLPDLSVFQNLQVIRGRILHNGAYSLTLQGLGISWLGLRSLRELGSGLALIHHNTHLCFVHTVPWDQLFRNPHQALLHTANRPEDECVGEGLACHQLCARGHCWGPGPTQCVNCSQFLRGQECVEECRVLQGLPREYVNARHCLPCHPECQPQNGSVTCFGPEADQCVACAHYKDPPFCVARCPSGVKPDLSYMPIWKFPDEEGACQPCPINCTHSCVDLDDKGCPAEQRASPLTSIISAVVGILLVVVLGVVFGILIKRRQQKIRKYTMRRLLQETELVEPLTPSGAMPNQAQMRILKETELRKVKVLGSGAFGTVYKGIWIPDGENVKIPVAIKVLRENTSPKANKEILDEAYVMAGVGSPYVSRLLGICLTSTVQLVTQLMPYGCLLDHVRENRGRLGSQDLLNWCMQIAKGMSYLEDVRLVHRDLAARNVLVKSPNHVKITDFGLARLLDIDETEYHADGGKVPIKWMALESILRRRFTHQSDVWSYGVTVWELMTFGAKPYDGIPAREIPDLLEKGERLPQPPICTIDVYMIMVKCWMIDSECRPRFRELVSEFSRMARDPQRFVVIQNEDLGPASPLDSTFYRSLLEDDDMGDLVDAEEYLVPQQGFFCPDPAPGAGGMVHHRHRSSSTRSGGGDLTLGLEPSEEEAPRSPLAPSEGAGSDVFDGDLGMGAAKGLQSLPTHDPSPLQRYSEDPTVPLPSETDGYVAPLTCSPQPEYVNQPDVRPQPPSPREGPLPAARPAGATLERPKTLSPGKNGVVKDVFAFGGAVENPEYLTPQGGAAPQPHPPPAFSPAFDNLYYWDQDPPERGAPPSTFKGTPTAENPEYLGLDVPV

SMILES | IC50 [1] | IC50 [2] | IC50 (SK-MEL-28) | IC50 (cells) | further results
Cc1ccc(C(=O)Nc2ccc(CN3CCN(C)CC3)c(C(F)(F)F)c2)cc1NC(=O)c1ccc(O)nc1 | > 10000 nM | 1330 nM | > 20000 nM | > 20000 nM | –
Cc1ccc(C(=O)Nc2ccc(CN3CCN(C)CC3)c(C(F)(F)F)c2)cc1NC(=O)c1cnc(N(C)C)nc1 | 300 nM | 5540 nM | 6960 nM | 2490 nM | –
Cc1ccc(C(=O)Nc2ccc(CN3CCN(C)CC3)c(C(F)(F)F)c2)cc1NC(=O)c1cccnc1 | 551 nM | 550 nM | 14000 nM | > 20000 nM | –
Cc1ccc(C(=O)Nc2ccc(CN3CCN(C)CC3)c(C(F)(F)F)c2)cc1NC(=O)c1ccc2[nH]ccc2c1 | 220 nM | > 10000 nM | 4430 nM | 3040 nM | –
Cc1ccc(C(=O)Nc2ccc(CN3CCN(C)CC3)c(C(F)(F)F)c2)cc1NC(=O)c1ccccn1 | 573 nM | – | > 20000 nM | 10700 nM | –
Cc1ccc(C(=O)Nc2ccc(CN3CCN(C)CC3)c(C(F)(F)F)c2)cc1NC(=O)c1ccccc1 | 240 nM | > 10000 nM | 6910 nM | 5030 nM | –
CC(C)c1ccc(C(=O)Nc2ccc(CN3CCN(C)CC3)c(C(F)(F)F)c2)cc1NC(=O)c1cnc2[nH]ccc2c1 | 290 nM | 160 nM | 2270 nM | 1900 nM | –
Cc1ccc(C(=O)Nc2ccc(CN3CCN(C)CC3)c(C(F)(F)F)c2)cc1NC(=O)c1cnc(NC2CCCCC2)nc1 | 37 nM | 47 nM | 2380 nM | 2730 nM | –
CNc1ncc(C(=O)Nc2cc(C(=O)Nc3ccc(CN4CCN(C)CC4)c(C(F)(F)F)c3)ccc2C)cn1 | 290 nM | 120 nM | > 20000 nM | 2750 nM | –
Cc1ccc(C(=O)Nc2ccc(CN3CCN(C)CC3)c(C(F)(F)F)c2)cc1NC(=O)c1cnc(NC2CCCC2)nc1 | 230 nM | 33 nM | 2040 nM | 1240 nM | –
Cc1ccc(C(=O)Nc2ccc(CN3CCN(C)CC3)c(C(F)(F)F)c2)cc1NC(=O)c1cncnc1 | 670 nM | 1920 nM | > 20000 nM | > 20000 nM | –
Cc1ccc(C(=O)Nc2ccc(CN3CCN(C)CC3)c(C(F)(F)F)c2)cc1NC(=O)c1ccncc1 | 110 nM | > 10000 nM | > 20000 nM | > 20000 nM | –
Cc1ccc(C(=O)Nc2ccc(CN3CCN(C)CC3)c(C(F)(F)F)c2)cc1NC(=O)c1cnccn1 | 280 nM | 3900 nM | > 20000 nM | > 20000 nM | –
Cc1ccc(C(=O)Nc2ccc(CN3CCN(C)CC3)c(C(F)(F)F)c2)cc1NC(=O)c1cnc(NC2CC2)nc1 | 390 nM | 44 nM | 2960 nM | 1440 nM | –
Cc1ccc(C(=O)Nc2ccc(CN3CCN(C)CC3)c(C(F)(F)F)c2)cc1NC(=O)c1cnc(N)nc1 | 410 nM | 43 nM | 1840 nM | 1890 nM | –

Now those with a lower IC50 (SK-MEL-28), led by results:

IC50 [1] | IC50 [2] | IC50 (SK-MEL-28) | IC50 (cells) | SMILES | further results
340 nM | 43 nM | 1730 nM | 860 nM | Cc1ccc(C(=O)Nc2ccc(CN3CCN(C)CC3)c(C(F)(F)F)c2)cc1NC(=O)c1cnc(NC(C)C)nc1 | –
– | – | 480 nM | > 20000 nM | CCCS(=O)(=O)Nc1ccc(F)c(C(=O)c2c[nH]c3ncc(-c4ccc(Cl)cc4)cc23)c1F [VEMURAFENIB] | inhibition (Homo sapiens [3]): inactive; inhibition (Homo sapiens [4]): inactive
210 nM | 6 nM | 1700 nM | 900 nM | Cc1ccc(C(=O)Nc2ccc(CN3CCN(C)CC3)c(C(F)(F)F)c2)cc1NC(=O)c1cnc(Nc2ccccc2)nc1 | –
51 nM | 8 nM | 130 nM | 450 nM | Cc1ccc(C(=O)Nc2ccc(CN3CCN(C)CC3)c(C(F)(F)F)c2)cc1NC(=O)c1cnc2[nH]ccc2c1 | inhibition (HT-29 [5]): Dose-dependent effect; inhibition (Homo sapiens [3]): Active; IC50 (HT-29 [6]): 480 nM; IC50 (WiDr [7]): 670 nM; inhibition [8]: Dose-dependent effect; inhibition (Homo sapiens [9]): Dose-dependent effect; IC50 (HCT-116): 1330 nM; inhibition (Homo sapiens [10]): Dose-dependent effect; IC50 (LoVo): 170 nM; inhibition [11]: Dose-dependent effect; inhibition (WiDr [12]): Active; inhibition (A-375): Dose-dependent effect; IC50 (COLO 205): 220 nM; inhibition [13]: Active; inhibition [14]: Active; inhibition (Homo sapiens [15]): Dose-dependent effect; inhibition [16]: Dose-dependent effect; inhibition (WiDr [17]): Dose-dependent effect; inhibition [18]: Active; inhibition [19]: Dose-dependent effect
48 nM | 680 nM | 1070 nM | 1730 nM | CN1CCN(Cc2ccc(NC(=O)c3cccc(NC(=O)c4cnc5[nH]ccc5c4)c3)cc2C(F)(F)F)CC1 | –
510 nM | 130 nM | 1090 nM | 2400 nM | CCNc1ncc(C(=O)Nc2cc(C(=O)Nc3ccc(CN4CCN(C)CC4)c(C(F)(F)F)c3)ccc2C)cn1 | –
48 nM | 30 nM | 540 nM | 780 nM | Cc1ccc(C(=O)Nc2ccc(CN3CCN(C)CC3)c(C(F)(F)F)c2)cc1NC(=O)c1cnc2[nH]ncc2c1 | IC50 (HT-29 [6]): 780 nM; IC50 (WiDr [7]): 1350 nM; IC50 (HCT-116): 1380 nM; IC50 (LoVo): 480 nM; IC50 (COLO 205): 360 nM
360 nM | 99 nM | 910 nM | 490 nM | CCc1ccc(C(=O)Nc2ccc(CN3CCN(C)CC3)c(C(F)(F)F)c2)cc1NC(=O)c1cnc2[nH]ccc2c1 | –
